Source: ChEMBL document CHEMBL2417469, “Synthesis of novel analogs of 2-pyrazoline obtained from [(7-chloroquinolin-4-yl)amino]chalcones and hydrazine as potential antitumor and antimalarial agents” (Eur J Med Chem, 2013)

Experiments:
Format in all cases: functional
[1] = test system: SR; experiment: Cytotoxicity against human SR cells after 48 hrs by SRB assay
Summary of the method: (§1)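 NCI 60-cell screen. Cells grew 24 h (37 °C, 5% CO2) before compound was added. Compounds were in DMSO and diluted in medium with gentamicin, then tested at five levels (100, 10, 1.0, 0.1, 0.01 µM) with 48 h continuous exposure. Adherent cells were fixed with TCA (10% final) and stained with 0.4% SRB, absorbance read at 515 nm. A time-zero plate was included. LC50 is the concentration giving 50% loss of protein relative to time zero.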

[2] = test system: LOX IMVI; experiment: Cytotoxicity against human LOXIMVI cells after 48 hrs by SRB assay
Summary of the method: (§2)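 NCI 60-cell-line screen. Cells preincubated 24 h at 37 °C, 5% CO2; time-zero plates TCA-fixed. Compounds dissolved in DMSO and tested at five concentrations (100, 10, 1.0, 0.1, 0.01 µM) for 48 h continuous exposure. Adherent cells fixed with cold TCA (10% final), then SRB stained; absorbance at 515 nm. GI50, TGI and LC50 calculated from growth relative to time-zero and untreated controls.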

[3] = test system: SK-OV-3; experiment: Cytotoxicity against human SKOV3 cells after 48 hrs by SRB assay; details: SK-OV-3, 48 h; summary of the method: as §2
[4] = test system: A498; experiment: Cytotoxicity against human A498 cells after 48 hrs by SRB assay; details: A498, 48 h, read-out: LC50 (the source's name); summary of the method: as §2
[5] = test system: HT-29; experiment: Cytotoxicity against human HT-29 cells after 48 hrs by SRB assay; details: HT-29, 48 h; summary of the method: as §2
[6] = test system: RXF 393; experiment: Cytotoxicity against human RXF393 cells after 48 hrs by SRB assay; details: RXF 393, 48 h; summary of the method: as §2
[7] = test system: TK-10; experiment: Cytotoxicity against human TK10 cells after 48 hrs by SRB assay; details: TK-10, 48 h; summary of the method: as §1
[8] = test system: 786-0; experiment: Cytotoxicity against human 786-0 cells after 48 hrs by SRB assay; details: 786-0, 48 h; summary of the method: as §2
[9] = test system: CCRF-CEM; experiment: Cytotoxicity against human CCRF-CEM cells after 48 hrs by SRB assay; summary of the method: as §2
[10] = test system: Malme-3M; experiment: Cytotoxicity against human MALME-3M cells after 48 hrs by SRB assay; summary of the method: as §2
[11] = test system: MDA-MB-468; experiment: Cytotoxicity against human MDA-MB-468 cells after 48 hrs by SRB assay; details: MDA-MB-468, 48 h; summary of the method: as §2
[12] = test system: IGROV-1; experiment: Cytotoxicity against human IGROV1 cells after 48 hrs by SRB assay; details: IGROV-1, 48 h; summary of the method: as §2
[13] = test system: HCT-116; experiment: Cytotoxicity against human HCT116 cells after 48 hrs by SRB assay; details: HCT-116, 48 h; summary of the method: as §2
[14] = test system: HCT-15; experiment: Cytotoxicity against human HCT15 cells after 48 hrs by SRB assay; details: HCT-15, 48 h; summary of the method: as §2
[15] = test system: SNB-19; experiment: Cytotoxicity against human SNB19 cells after 48 hrs by SRB assay; details: SNB-19, 48 h; summary of the method: as §1
[16] = test system: MDA-MB-435; experiment: Cytotoxicity against human MDA-MB-435 cells after 48 hrs by SRB assay; details: MDA-MB-435, 48 h; summary of the method: as §2
[17] = test system: CAKI-1; experiment: Cytotoxicity against human Caki1 cells after 48 hrs by SRB assay; details: CAKI-1, 48 h; summary of the method: as §2
[18] = test system: OVCAR-8; experiment: Cytotoxicity against human OVCAR8 cells after 48 hrs by SRB assay; details: OVCAR-8, 48 h; summary of the method: as §2
[19] = test system: PC-3; experiment: Cytotoxicity against human PC3 cells after 48 hrs by SRB assay; details: PC-3, 48 h; summary of the method: as §2
[20] = test system: SF-539; experiment: Cytotoxicity against human SF539 cells after 48 hrs by SRB assay; details: SF-539, 48 h; summary of the method: as §2
[21] = test system: OVCAR-4; experiment: Cytotoxicity against human OVCAR4 cells after 48 hrs by SRB assay; details: OVCAR-4, 48 h; summary of the method: as §2
[22] = test system: A549; experiment: Cytotoxicity against human A549/ATCC cells after 48 hrs by SRB assay; details: A549, 48 h; summary of the method: as §2
[23] = test system: Hs-578T; experiment: Cytotoxicity against human Hs578T cells after 48 hrs by SRB assay; summary of the method: as §2
[24] = test system: UACC-62; experiment: Cytotoxicity against human UACC62 cells after 48 hrs by SRB assay; details: UACC-62, 48 h; summary of the method: as §1
[25] = test system: SK-MEL-28; experiment: Cytotoxicity against human SK-MEL-28 cells after 48 hrs by SRB assay; details: SK-MEL-28, 48 h; summary of the method: as §2
[26] = test system: MCF7; experiment: Cytotoxicity against human MCF7 cells after 48 hrs by SRB assay; details: MCF7, 48 h; summary of the method: as §2
[27] = test system: U-251; experiment: Cytotoxicity against human U251 cells after 48 hrs by SRB assay; details: U-251, 48 h; summary of the method: as §1
[28] = test system: HOP-92; experiment: Cytotoxicity against human HOP92 cells after 48 hrs by SRB assay; details: HOP-92, 48 h; summary of the method: as §2
[29] = test system: SF-268; experiment: Cytotoxicity against human SF268 cells after 48 hrs by SRB assay; details: SF-268, 48 h; summary of the method: as §2
[30] = test system: MDA-MB-231; experiment: Cytotoxicity against human MDA-MB-231 cells after 48 hrs by SRB assay; details: MDA-MB-231, 48 h; summary of the method: as §2
[31] = test system: UO-31; experiment: Cytotoxicity against human UO31 cells after 48 hrs by SRB assay; details: UO-31, 48 h; summary of the method: as §1
[32] = test system: HCC 2998; experiment: Cytotoxicity against human HCC2998 cells after 48 hrs by SRB assay; details: HCC 2998, 48 h; summary of the method: as §2
[33] = test system: DU-145; experiment: Cytotoxicity against human DU145 cells after 48 hrs by SRB assay; details: DU-145, 48 h; summary of the method: as §2
[34] = test system: NCI-H226; experiment: Cytotoxicity against human NCI-H226 cells after 48 hrs by SRB assay; details: NCI-H226, 48 h; summary of the method: as §2
[35] = test system: M14; experiment: Cytotoxicity against human M14 cells after 48 hrs by SRB assay; details: M14, 48 h; summary of the method: as §2
[36] = test system: KM12; experiment: Cytotoxicity against human KM12 cells after 48 hrs by SRB assay; details: KM12, 48 h; summary of the method: as §2
[37] = read-out: LC50 (the source's name)

## Cc1ccc(C2CC(c3ccc(Nc4ccnc5cc(Cl)ccc45)cc3)=NN2C=O)cc1 (stereo unspecified)
[1]
  GI50: 3.18 µM
  LC50: > 100 µM
[2]
  GI50: 4.11 µM
  LC50: > 100 µM
[3]
  GI50: > 100 µM
  LC50 (concentration killing 50% of cells): > 100 µM
[4]
  CC50: > 100 µM
[5]
  GI50: 6.09 µM
  LC50: > 100 µM
[6]
  GI50: 4.89 µM
  LC50 (concentration killing 50% of cells): > 100 µM
[7]
  GI50: > 100 µM
  LC50 (concentration giving 50% cell loss vs time zero): > 100 µM
[8]
  GI50: 50.9 µM
  LC50: > 100 µM
[9]
  GI50: 2.25 µM
  LC50 (concentration killing 50% of cells relative to time zero): > 100 µM
[10]
  GI50: > 100 µM
  LC50: > 100 µM
[11]
  GI50: 1.51 µM
  LC50: > 100 µM
[12]
  GI50: 26.6 µM
  LC50 (concentration killing 50% of cells relative to time zero): > 100 µM
[13]
  GI50: 25.2 µM
  LC50: > 100 µM
[14]
  GI50: 2.78 µM
  LC50 (concentration killing 50% of cells relative to time zero): > 100 µM
[15]
  GI50: > 100 µM
  LC50: > 100 µM
[16]
  GI50: 1.95 µM
  LC50: > 100 µM
[17]
  GI50: > 100 µM
  LC50: > 100 µM
[18]
  GI50: > 100 µM
  LC50 (50% net cell kill): > 100 µM
[19]
  GI50: 4.61 µM
  LC50: > 100 µM
[20]
  GI50: > 100 µM
[20]; [37]
  CC50: > 100 µM
[21]
  GI50: 5.15 µM
  LC50: > 100 µM
[22]
  GI50: 9.86 µM
[22]; [37]
  CC50: > 100 µM
[23]
  GI50: 5.64 µM
  LC50 (50% net cell kill): > 100 µM
[24]
  GI50: 4.13 µM
[24]; [37]
  CC50: > 100 µM
[25]
  GI50: > 100 µM
[25]; [37]
  CC50: > 100 µM
[26]
  GI50: 8.39 µM
[26]; [37]
  CC50: > 100 µM
[27]
  GI50: > 100 µM
[27]; [37]
  CC50: > 100 µM
[28]
  GI50: 2.14 µM
  LC50 (concentration killing 50% of cells): > 100 µM
[29]
  GI50: 8.61 µM
  LC50: > 100 µM
[30]
  GI50: 6.09 µM
  LC50 (concentration killing 50% of cells present at time zero): > 100 µM
[31]
  GI50: 5.49 µM
  LC50: > 100 µM
[32]
  GI50: 7.44 µM
  LC50: > 100 µM
[33]
  GI50: > 100 µM
  LC50 (concentration killing 50% of cells): > 100 µM
[34]
  GI50: > 100 µM
  LC50 (50% lethal concentration): > 100 µM
[35]
  GI50: 6.88 µM
[35]; [37]
  CC50: > 100 µM
[36]
  GI50: 6.64 µM
  LC50 (concentration killing 50% of cells): > 100 µM
